This is an account of results in ChEMBL document CHEMBL4765441, “Design, synthesis and anti-cancer activity of pyrrole-imidazole polyamides through target-downregulation of c-kit gene expression” (Eur J Med Chem, 2020).

The test system of experiment [1] is dsDNA. In words: Binding affinity to 5'-AGGGGAGGCGAGGAGGGGCGTGGCCGG-3'/3'-TCCCCTCCGCTCCTCCCCGCACCGGCC-5' dsDNA (unknown origin) at 0 to 32 uM by SYBR GOLD staining based EMSA. The experiment is classed as nucleic-acid assay. Conditions: Homo sapiens; dose 0-32 µM. The gist of the method: (§1)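 Target 27-bp c-kit promoter duplex, annealed at 95 °C, then incubated overnight with or without compound in pH 7.4 buffer (10 mM Tris-HCl, 10 mM KCl, 0.1 mM EDTA). Mixtures run on 16% native polyacrylamide gel at 150 V for 3 h. Gels stained with SYBR Gold for 30 min and imaged on a gel documentation system.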

Experiment [2] relates to SGC-7901. Briefly: Down regulation of c-kit gene expression in human SGC-7901 cells at 15 uM incubated for 36 hrs by Western blot analysis. The experiment is classed as functional, cell-based. The method in brief: (§2)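 Cells exposed to compound for 36 h, then lysed in RIPA and protein measured by BCA. 30 units of total protein separated by 10% SDS-PAGE, transferred to PVDF and blocked with 5% BSA. Primary antibodies, with β-tubulin as reference, at 4 °C; secondary 2 h; ECL detection. Bands quantified by densitometry, mean ± SD, n = 3.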

In a further experiment the test system is Bel-7402. Briefly: Antiproliferative activity against human Bel-7402 cells assessed as reduction in cell viability incubated for 48 hrs by xCELLigence RTCA. The format is functional, cell-based. Conditions: Bel-7402, 48 h.
In experiment [3] the test system is SGC-7901. Briefly: Antiproliferative activity against human SGC7901 cells assessed as reduction in cell viability incubated for 48 hrs by xCELLigence RTCA. The experiment is classed as functional, cell-based. The following applies: SGC-7901, 48 h.
The test system of experiment [4] is SGC-7901. Briefly: Induction of morphological changes in human SGC7901 cells assessed as apoptotic body formation at 7.5 uM incubated for 36 hrs by microscopic analysis. The format is functional, cell-based. The gist of the method:
(§3)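 Cells seeded at 2 × 10^5 per well and grown 24 h. Medium then replaced with compound-containing medium. After 36 h co-culture, morphology inspected by light microscopy.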

The subject of experiment [5] is SGC-7901. Briefly: Induction of morphological changes in human SGC7901 cells assessed as appearance of round shaped cells at 7.5 uM incubated for 36 hrs by microscopic analysis. The format is functional, cell-based. The method in brief:
as §3

Experiment [6] deals with SGC-7901. In words: Induction of apoptosis in human SGC7901 cells assessed as apoptotic rate at 20 uM incubated for 36 hrs by Annexin V-FITC/propidium iodide staining-based flow cytometric analysis. The format is functional.
For another experiment, the system named is MKN-45. Briefly: Antiproliferative activity against human MKN-45 cells assessed as reduction in cell viability incubated for 48 hrs by xCELLigence RTCA. The experiment is classed as functional, cell-based. Conditions: MKN-45, 48 h.
The test system of experiment [7] is dsDNA. In words: Binding affinity to 5'-AGGGGAGGCGAGGAGGGGCGTGGCCGG-3'/3'-TCCCCTCCGCTCCTCCCCGCACCGGCC-5' dsDNA (unknown origin) by circular dichroism spectroscopic analysis. Conditions: Homo sapiens. The experiment is classed as nucleic-acid assay. The method in brief:
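Target duplex annealed at 95 °C, held 24 h in pH 7.0 buffer (10 mM sodium cacodylate, 100 mM NaCl, 0.5% DMSO), then degassed. Compound titrated in at compound:DNA ratios 0.0–3.0, room temperature, 15 min equilibration per addition. CD read 225–400 nm in a 5 mm quartz cell at 100 nm/min, 5.0 nm bandwidth. Average of three parallel runs.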

Experiment [8] concerns A549. Briefly: Induction of apoptosis in human A549 cells assessed as apoptotic rate at 20 uM incubated for 36 hrs by Annexin V-FITC/propidium iodide staining-based flow cytometric analysis. The format is functional.
Experiment [9] has as its system SGC-7901. In words: Induction of morphological changes in human SGC7901 cells assessed as cell detachment at 7.5 uM incubated for 36 hrs by microscopic analysis. The format is functional, cell-based. The method in brief: as §3
In experiment [10] the test system is dsDNA. In words: Binding affinity to 5'-AGGGGAGGCGAGGAGGGGCGTGGCCGG-3'/3'-TCCCCTCCGCTCCTCCCCGCACCGGCC-5' dsDNA (unknown origin) at 1:8 DNA:compound ratio by SYBR GOLD staining based EMSA. The format is nucleic-acid assay. Conditions: Homo sapiens. The gist of the method: as §1
A general note: In EMSA bound probe runs differently from free probe, usually more slowly.

Experiment [11] relates to A549. Briefly: Inhibition of cell migration in human A549 cells at 1.5 uM incubated for 48 hrs by inverted fluorescence microscope based scratch wound healing assay. The experiment is classed as functional. The method in brief: (§4)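 20 × 10^4 cells per well grown to 80% confluence. Wound scratched with a pipette tip, washed twice with PBS and photographed under an inverted fluorescence microscope. Cells then held in serum-free medium with compound for 48 h. Migration measured as distance moved from the wound edge; mean ± SD, n = 3.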

Experiment [12] has as its system A549. In words: Down regulation of c-kit gene expression in human A549 cells at 15 uM incubated for 36 hrs by Western blot analysis. The format is functional, cell-based. The method in brief:
as §2

The subject of experiment [13] is A549. In words: Induction of morphological changes in human A549 cells assessed as cell detachment at 15 uM incubated for 36 hrs by microscopic analysis. The format is functional, cell-based. The gist of the method: as §3
Experiment [14] has as its system SGC-7901. Briefly: Inhibition of cell migration in human SGC7901 cells at 1.5 uM incubated for 48 hrs by inverted fluorescence microscope based scratch wound healing assay. The format is functional. The gist of the method:
as §4

For experiment [15], the system named is A549. Briefly: Antiproliferative activity against human A549 cells assessed as reduction in cell viability incubated for 48 hrs by xCELLigence RTCA. The format is functional, cell-based. The following applies: A549, 48 h.
Experiment [16] concerns A549. Briefly: Induction of morphological changes in human A549 cells assessed as membrane bulge at 15 uM incubated for 36 hrs by microscopic analysis. The format is functional, cell-based. The method in brief:
as §3

The subject of experiment [17] is dsDNA. In words: Binding affinity to 5'-AGGGGAGGCGAGGAGGGGCGTGGCCGG-3'/3'-TCCCCTCCGCTCCTCCCCGCACCGGCC-5' dsDNA (unknown origin) by SYBR GOLD staining based EMSA. The format is nucleic-acid assay. Conditions: Homo sapiens. The method in brief:
as §1

Where a name gives a salt, the structure may show the parent alone. Calls of active or inactive are those of the source. The rule behind the calls is not given here.

A word on the IC50: it is the concentration at which inhibition is half-maximal. A word on the inhibition: it is the relative decrease from the control value, in per cent. A low value points to a response near the control.

Turning to `CC(=O)Nc1cn(C)c(C(=O)Nc2cn(C)c(C(=O)NCCC(=O)Nc3cn(C)c(C(=O)Nc4cn(C)c(C(=O)NCC[C@@H](N)C(=O)Nc5cc(C(=O)Nc6cc(C(=O)NC[C@@H](O)CC(=O)Nc7cc(C(=O)Nc8cc(C(=O)NCCC(=O)NCCCN(C)C)n(C)c8)n(C)c7)n(C)c6)n(C)c5)n4)n3)n2)n1`, in the experiment with dsDNA [1], the result was inactive.
Consider `CC(=O)Nc1cn(C)c(C(=O)Nc2cn(C)c(C(=O)Nc3cc(C(=O)Nc4cn(C)c(C(=O)NCCC(=O)Nc5cn(C)c(C(=O)Nc6cn(C)c(C(=O)NCC[C@@H](NC(=O)c7nc(NC(=O)c8nc(NC(=O)c9nccn9C)cn8C)cn7C)C(=O)Nc7cc(C(=O)Nc8cc(C(=O)NC[C@@H](O)CC(=O)Nc9cc(C(=O)Nc%10cn(C)c(C(=O)Nc%11cc(C(=O)Nc%12cc(C(=O)NCCC(=O)NCCCN(C)C)n(C)c%12)n(C)c%11)n%10)n(C)c9)n(C)c8)n(C)c7)n6)n5)n4)n(C)c3)n2)n1.Cl.Cl`, for which the outcome with SGC-7901 [2], in the experiment on SGC-7901 [4], in the experiment with SGC-7901 [5], in the experiment on dsDNA [7], in the experiment on SGC-7901 [9] and in the experiment on dsDNA [10] was Active. Besides, the outcome with A549 [12], with A549 [13] and with A549 [16] was Active. Further, the IC50 is 14.9 µM in the experiment on Bel-7402, 6.05 µM in the experiment with SGC-7901 [3], 19.9 µM with MKN-45 and 7.93 µM with A549 [15]. Further, the Activity in the experiment with SGC-7901 [6] is 53.3%; with A549 [8] it was 47.9%; with dsDNA [17], “Dose-dependent effect”. Further, the inhibition at 1.5 µM in the experiment on A549 [11] came to 73.5%; in the experiment with SGC-7901 [14], 80.8%.
Regarding `CC(=O)Nc1cn(C)c(C(=O)Nc2cn(C)c(C(=O)NC[C@@H](O)CC(=O)Nc3cn(C)c(C(=O)Nc4cn(C)c(C(=O)NCC[C@@H](N)C(=O)Nc5cc(C(=O)Nc6cc(C(=O)NCCC(=O)Nc7cc(C(=O)Nc8cc(C(=O)NCCC(=O)NCCCN(C)C)n(C)c8)n(C)c7)n(C)c6)n(C)c5)n4)n3)n2)n1`, the outcome in the experiment on dsDNA [1] was inactive.
Take `Cc1ccc(NC(=O)c2ccc(CN3CCN(C)CC3)cc2)cc1Nc1nccc(-c2cccnc2)n1` [IMATINIB MESYLATE]: the half-maximal inhibitory concentration (IC50) with Bel-7402 turned out to be 55.5 µM; with SGC-7901 [3], 0.208 µM; in the experiment on MKN-45, 12.2 µM; in the experiment on A549 [15] it was 1.87 µM.
Take `CC(=O)Nc1cn(C)c(C(=O)Nc2cn(C)c(C(=O)Nc3cn(C)c(C(=O)NCCC(=O)Nc4cn(C)c(C(=O)Nc5cn(C)c(C(=O)NCC[C@@H](N)C(=O)Nc6cc(C(=O)Nc7cc(C(=O)NC[C@@H](O)CC(=O)Nc8cc(C(=O)Nc9cc(C(=O)Nc%10cc(C(=O)NCCC(=O)NCCCN(C)C)n(C)c%10)n(C)c9)n(C)c8)n(C)c7)n(C)c6)n5)n4)n3)n2)n1`: in the experiment with dsDNA [1], the result was inactive.
